Reference: ChEMBL document CHEMBL4052637, “Discovery and Characterization of R/S-N-3-Cyanophenyl-N'-(6-tert-butoxycarbonylamino-3,4-dihydro-2,2-dimethyl-2H-1-benzopyran-4-yl)urea, a New Histone Deacetylase Class III Inhibitor Exerting Antiproliferative Activity against Cancer Cell Lines” (J Med Chem, 2017)
Active and inactive are the calls of the source. The rule behind the calls is not given here.

What was measured:
SK-MEL-2 = experiment: Growth inhibition of human SK-MEL-2 cells after 48 hrs by SRB assay; assay type: functional; conditions: SK-MEL-2, 48 h
U-373MG ATCC [1] = experiment: Antitumor activity against CM-Dil fluorescent dye labeled human U373 cells xenografted in zebrafish embryo at 5 to 10 uM preincubated with tumor for 30 to 36 hrs followed by tumor implantation in zebra fish yolk sac measured after 72 hrs by fluorescence microscopy; assay type: functional, cell-based
Method in brief: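 Cells were pretreated in vitro at 5 or 10 μM for 30 or 36 h and labeled with CM-DiI 2 h before injection. Then 100–200 cells were injected into the yolk sac of wild-type zebrafish 48 h post-fertilization, anesthetized in 0.02% tricaine. Embryos were kept 72 h at 28.5 °C in Danieau solution with 0.003% phenylthiourea, and fluorescence was quantified in eight fish per condition.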

NCI-H460 = experiment: Growth inhibition of human NCI-H460 cells after 48 hrs by SRB assay; assay type: functional; conditions: NCI-H460, 48 h
OVCAR-3 = experiment: Growth inhibition of human OVCAR3 cells after 48 hrs by SRB assay; assay type: functional; conditions: OVCAR-3, 48 h
[2] = Potency index, ratio of EX-527 IC50 to test compound IC50 for human U373 cells; assay type: functional, U-373MG ATCC
Hs 683 [3] = experiment: Potency index, ratio of EX-527 IC50 to test compound IC50 for human Hs683 cells; assay type: functional
U-373MG ATCC [4] = experiment: Cell cycle arrest in human U373 cells assessed as accumulation at sub-G1 phase at IC50 for MTT assay after 24 to 48 hrs by propidium iodide staining-based flow cytometry; assay type: functional
Method in brief: (§1)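 Cells were exposed to compound at the IC50 for each line from the 72 h MTT assay, or to a reference HDAC inhibitor at 2 μM. Cell cycle distribution was analyzed after 24 and 48 h. Results are mean ± SD of three independent experiments, with p values against control cells.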

Hs 683 [5] = experiment: Cell cycle arrest in human Hs683 cells assessed as accumulation at sub-G1 phase at IC50 for MTT assay after 24 to 48 hrs by propidium iodide staining-based flow cytometry; assay type: functional; method in brief: as §1
[6] = Induction of apoptosis in human U373 cells at 10 uM after 72 hrs by TUNEL method relative to control; assay type: functional, U-373MG ATCC
SN12C = experiment: Growth inhibition of human SN12C cells after 48 hrs by SRB assay; assay type: functional
U-373MG ATCC [7] = experiment: Cell cycle arrest in human U373 cells assessed as accumulation at G2/M phase at 2 uM after 24 to 48 hrs by propidium iodide staining-based flow cytometry; assay type: functional; conditions: 7.5 uM, in the assay text read “at 7.5 uM” for “at 2 uM”; method in brief: as §1
M14 = experiment: Growth inhibition of human M14 cells after 48 hrs by SRB assay; assay type: functional; conditions: M14, 48 h
U-373MG ATCC [8] = experiment: Antiproliferative activity against human U373 cells transfected with SIRT1/2 siRNA at IC50 for MTT assay after 72 hrs by time-lapse videomicroscopy; assay type: functional, cell-based
LOX IMVI = experiment: Growth inhibition of human LOXIMVI cells after 48 hrs by SRB assay; assay type: functional
[9] = molecular target: T1, NAD-dependent protein deacetylase sirtuin-1 (Homo sapiens) (UniProt Q96EB6); experiment: Inhibition of SIRT1 in human Hs683 cells assessed as increase of histone H4 acetylation after 8 hrs by Western blotting method; assay type: cell-based
T1 sequence (whole entry): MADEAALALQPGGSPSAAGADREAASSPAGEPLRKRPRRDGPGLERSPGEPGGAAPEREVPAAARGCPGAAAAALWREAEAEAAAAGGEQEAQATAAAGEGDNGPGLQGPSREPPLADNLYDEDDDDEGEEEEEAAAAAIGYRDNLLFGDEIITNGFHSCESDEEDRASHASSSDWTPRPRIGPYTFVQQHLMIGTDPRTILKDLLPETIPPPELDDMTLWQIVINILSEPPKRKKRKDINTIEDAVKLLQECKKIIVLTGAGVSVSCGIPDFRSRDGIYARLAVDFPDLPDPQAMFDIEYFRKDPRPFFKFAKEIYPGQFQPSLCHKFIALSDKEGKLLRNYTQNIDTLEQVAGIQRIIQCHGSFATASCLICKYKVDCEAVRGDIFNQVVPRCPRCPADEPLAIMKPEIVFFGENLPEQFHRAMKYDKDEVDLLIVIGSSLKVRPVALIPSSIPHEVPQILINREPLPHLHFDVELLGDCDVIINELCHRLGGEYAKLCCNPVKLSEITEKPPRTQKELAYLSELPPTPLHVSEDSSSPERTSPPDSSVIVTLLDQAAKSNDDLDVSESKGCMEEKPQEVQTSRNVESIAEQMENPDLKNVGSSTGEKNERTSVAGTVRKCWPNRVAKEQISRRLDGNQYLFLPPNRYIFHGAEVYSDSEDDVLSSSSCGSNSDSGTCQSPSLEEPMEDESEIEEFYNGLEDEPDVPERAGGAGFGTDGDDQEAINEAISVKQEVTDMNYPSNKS

HOP-92 = experiment: Growth inhibition of human HOP92 cells after 48 hrs by SRB assay; assay type: functional; conditions: HOP-92, 48 h
[10] = molecular target: T1, NAD-dependent protein deacetylase sirtuin-1 (Homo sapiens); experiment: Inhibition of SIRT1 in human U373 cells assessed as increase of histone H4 acetylation at 10 to 25 after 8 to 24 hrs by Western blotting method; assay type: cell-based
NCI-H322M = experiment: Growth inhibition of human NCI-H322M cells after 48 hrs by SRB assay; assay type: functional
[11] = molecular target: T1, NAD-dependent protein deacetylase sirtuin-1 (Homo sapiens); experiment: Inhibition of SIRT1 in human Hs683 cells assessed as increase of histone H4 acetylation at 10 to 25 after 8 to 24 hrs by Western blotting method; assay type: cell-based
RPMI-8226 = experiment: Growth inhibition of human RPMI8226 cells after 48 hrs by SRB assay; assay type: functional; conditions: RPMI-8226, 48 h
[12] = molecular target: Protein deacetylase HDAC6 (Homo sapiens) (UniProt Q9UBN7); experiment: Inhibition of His-tagged recombinant human HDAC6 expressed in baculovirus infected insect cells at 0.1 to 100 uM using Fluor-de-Lys-SIRT1 as substrate after 15 mins by fluorescence assay
Protein deacetylase HDAC6 (Homo sapiens), sequence (Q9UBN7 whole entry): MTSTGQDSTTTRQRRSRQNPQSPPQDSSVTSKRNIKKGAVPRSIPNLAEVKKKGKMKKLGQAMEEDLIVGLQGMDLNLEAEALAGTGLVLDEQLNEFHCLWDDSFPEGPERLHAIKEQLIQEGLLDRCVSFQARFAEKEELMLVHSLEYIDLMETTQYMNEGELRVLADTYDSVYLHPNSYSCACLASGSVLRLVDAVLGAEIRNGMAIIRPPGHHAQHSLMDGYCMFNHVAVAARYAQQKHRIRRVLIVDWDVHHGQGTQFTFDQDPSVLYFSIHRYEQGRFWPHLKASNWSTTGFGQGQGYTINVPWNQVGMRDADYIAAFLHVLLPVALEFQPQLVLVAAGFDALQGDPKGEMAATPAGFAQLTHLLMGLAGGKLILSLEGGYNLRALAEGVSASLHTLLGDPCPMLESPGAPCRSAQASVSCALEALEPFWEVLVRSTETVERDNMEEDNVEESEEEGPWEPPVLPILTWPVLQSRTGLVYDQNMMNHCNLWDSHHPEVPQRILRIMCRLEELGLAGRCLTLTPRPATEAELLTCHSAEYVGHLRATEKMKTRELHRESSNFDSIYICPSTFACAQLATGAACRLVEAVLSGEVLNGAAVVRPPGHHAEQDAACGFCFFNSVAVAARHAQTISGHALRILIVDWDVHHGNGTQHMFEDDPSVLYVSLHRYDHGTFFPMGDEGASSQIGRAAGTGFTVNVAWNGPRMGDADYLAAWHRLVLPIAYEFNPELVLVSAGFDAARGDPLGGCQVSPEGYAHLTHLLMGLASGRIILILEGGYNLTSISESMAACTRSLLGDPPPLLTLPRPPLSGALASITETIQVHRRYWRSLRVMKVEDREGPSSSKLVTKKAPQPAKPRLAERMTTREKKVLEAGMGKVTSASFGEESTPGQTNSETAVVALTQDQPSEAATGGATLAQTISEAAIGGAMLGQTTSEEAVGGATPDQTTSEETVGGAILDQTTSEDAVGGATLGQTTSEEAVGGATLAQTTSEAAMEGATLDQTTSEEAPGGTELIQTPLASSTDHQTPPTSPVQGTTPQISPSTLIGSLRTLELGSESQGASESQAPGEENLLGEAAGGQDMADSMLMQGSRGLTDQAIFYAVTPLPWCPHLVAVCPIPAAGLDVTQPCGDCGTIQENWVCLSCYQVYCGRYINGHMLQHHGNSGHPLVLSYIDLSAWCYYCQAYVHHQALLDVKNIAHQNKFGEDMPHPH

U-373MG ATCC [13] = experiment: Inhibition of spheroid forming capacity of human U373 cells assessed as decrease in volume of multicellular tumor spheroids at 5 to 10 uM treated for 24 hrs measured after 96 hrs by bright field microscopic method; assay type: functional, cell-based
Method in brief: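 Spheroids formed from 1 × 10^3 cells in 25 μL. Cells were pretreated 24 h with compound then left untreated 96 h, or untreated spheroids were cultured 96 h with compound. Surface measured from bright-field images; volume in voxels from 3D plots after image segmentation. Mean ± SD of three independent experiments.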

[14] = molecular target: Histone deacetylase 1 (Homo sapiens) (UniProt Q13547); experiment: Inhibition of His-tagged recombinant human HDAC1 expressed in baculovirus expression system at 0.1 to 100 uM using Fluor-de-Lys-SIRT1 as substrate after 15 mins by fluorescence assay
Histone deacetylase 1 (Homo sapiens), sequence (Q13547 whole entry): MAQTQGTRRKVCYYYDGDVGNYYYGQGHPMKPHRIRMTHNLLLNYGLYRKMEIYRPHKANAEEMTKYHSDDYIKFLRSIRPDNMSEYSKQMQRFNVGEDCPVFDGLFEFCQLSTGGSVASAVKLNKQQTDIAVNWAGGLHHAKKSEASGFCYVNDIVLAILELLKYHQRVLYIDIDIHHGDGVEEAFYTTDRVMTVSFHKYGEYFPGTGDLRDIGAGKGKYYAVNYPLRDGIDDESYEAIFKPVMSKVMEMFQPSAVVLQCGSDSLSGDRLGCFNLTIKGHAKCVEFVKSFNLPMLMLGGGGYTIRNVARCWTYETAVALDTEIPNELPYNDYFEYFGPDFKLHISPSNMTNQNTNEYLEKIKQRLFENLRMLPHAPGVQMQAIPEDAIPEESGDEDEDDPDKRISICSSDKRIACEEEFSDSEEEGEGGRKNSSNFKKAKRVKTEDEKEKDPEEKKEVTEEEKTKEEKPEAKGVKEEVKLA

SW1573/2R120 = experiment: Antiproliferative activity against human SW1573/2R120 cells overexpressing ABCC1/LRP after 72 hrs by MTT assay; assay type: functional, cell-based
Method in brief: (§2)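 MTT assay: cells in RPMI 1640 with 10% heat-inactivated FCS at 37 °C and 5% CO2 were seeded 24 h before treatment. They were exposed 72 h to compound at 0.01–100 μM, with DMSO as solvent.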

KB-HU = experiment: Antiproliferative activity against human KB-HU cells overexpressing ribonucleotide reductase subunit 2 after 72 hrs by MTT assay; assay type: functional, cell-based; method in brief: as §2

CC(C)(C)OC(=O)Nc1ccc2c(c1)C(NC(=O)Nc1cccc(C#N)c1)CC(C)(C)O2 (stereo not given)
GI50 (SK-MEL-2): 5.37 µM
Activity (U-373MG ATCC [1]): Active
GI50 (NCI-H460): 3.02 µM
GI50 (OVCAR-3): 2.29 µM
Ratio IC50 [2]: 20
Ratio IC50 (Hs 683 [3]): 20
Activity (U-373MG ATCC [4]): inactive
Activity (Hs 683 [5]): inactive
Activity [6]: <10%
GI50 (SN12C): 5.5 µM
Activity (U-373MG ATCC [7]): Active
GI50 (M14): 4.17 µM
Activity (U-373MG ATCC [8]): Active
GI50 (LOX IMVI): 1.62 µM
inhibition [9]: Dose-dependent effect
GI50 (HOP-92): 0.776 µM
inhibition [10]: Active
GI50 (NCI-H322M): 21.9 µM
inhibition [11]: Active
GI50 (RPMI-8226): 1.62 µM
inhibition [12]: inactive
inhibition (U-373MG ATCC [13]): Active
inhibition [14]: inactive
Activity (SW1573/2R120): Active
Activity (KB-HU): Active
